For experiment [1], the target named is T1, TbGSK3 (Trypanosoma brucei brucei, UniProt Q388M1).
T1 sequence (Q388M1 1-352): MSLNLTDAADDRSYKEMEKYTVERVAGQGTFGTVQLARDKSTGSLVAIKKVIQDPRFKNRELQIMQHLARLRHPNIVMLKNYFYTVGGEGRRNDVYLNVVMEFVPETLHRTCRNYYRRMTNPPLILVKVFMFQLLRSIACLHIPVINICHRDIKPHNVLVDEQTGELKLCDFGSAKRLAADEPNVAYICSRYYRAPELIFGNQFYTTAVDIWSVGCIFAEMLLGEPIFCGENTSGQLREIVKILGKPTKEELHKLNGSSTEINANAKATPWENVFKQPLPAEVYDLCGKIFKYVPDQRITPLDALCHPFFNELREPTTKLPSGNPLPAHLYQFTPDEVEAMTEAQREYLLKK
As to the kind of experiment: TbGSK3 radiometric Flashplate potency assay. In kind it is biochemical. To be noted: for IC50: IC50 TbGSK3, Flashplate, 1 μM ATP (<KM); for fold less active than 8 against TbGSK3: compared with compound 8. Put shortly: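 Radiometric streptavidin Flashplate capture of biotinylated phosphoproduct. MBP-fused short TbGSK3 (2.5 nM), 1 μM biotinylated GSP2, 1 μM ATP plus 3.7 KBq [γ-³³P]ATP/well. 10-point titration, 30 μM–0.3 nM final, 1% DMSO. IC50 by four-parameter fit; ligand efficiency = [−RT ln(IC50)]/heavy-atom count.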

The target of the next experiment is HsGSK3β (Homo sapiens, UniProt P49841). In words: HsGSK3β radiometric Flashplate assay. In kind it is biochemical.
In experiment [2] the target is T1, TbGSK3. In words: Mechanism of inhibition of TbGSK3. In kind it is biochemical. As to conditions: for mechanism of inhibition: versus ATP, saturating GSP2. Put shortly: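 Rates (CPM) measured at 10 test-compound concentrations × four ATP concentrations, GSP2 phosphopeptide saturating. Lineweaver–Burk plots examined for competitive, mixed or uncompetitive patterns; apparent K_i calculated.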

Experiment [3] deals with MRC5 (human lung fibroblast) cells. As to the kind of experiment: MRC5 proliferation assay. As to conditions: T. brucei versus MRC5. The class given is cell-based. In outline:
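MRC5 human lung fibroblasts, 2×10³ cells/well, grown in MEM with 10% foetal bovine serum. Test compound from 50 μM to 0.5 nM. Incubated 69 h at 37 °C, 5% CO₂. Resazurin added (50 μM final), then a further 4 h under the same conditions. Read by fluorescence.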

Another experiment addresses GSK3 (Homo sapiens, UniProt P49841). In words: Mammalian kinase selectivity panel. In kind it is biochemical. To be noted: read-out: inhibition of GSK3. Put shortly: (§1)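 Run by the University of Dundee DSTT mammalian panel, which then held 76 kinases. Test compound screened in duplicate at 10 μM. Each kinase assayed with ATP below its apparent K_M for ATP.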
The target of the next experiment is CDK2-Cyclin A (Homo sapiens, UniProt P24941). As to the kind of experiment: Mammalian kinase selectivity panel. To be noted: read-out: inhibition of CDK2. The class given is biochemical. In outline: as §1
For another experiment, the target named is 76 mammalian kinases. In words: Mammalian kinase selectivity panel, whole panel. The class given is biochemical. To be noted: 10 μM.

Molecules are shown by their SMILES. Where “and” joins values, the source holds several entries; their conditions need not be identical. Identical values can stand only once.

Data on 9 compounds can be found in PMC3728731 (Chemmedchem, 2013).

Chain of HsGSK3β (P49841 whole entry): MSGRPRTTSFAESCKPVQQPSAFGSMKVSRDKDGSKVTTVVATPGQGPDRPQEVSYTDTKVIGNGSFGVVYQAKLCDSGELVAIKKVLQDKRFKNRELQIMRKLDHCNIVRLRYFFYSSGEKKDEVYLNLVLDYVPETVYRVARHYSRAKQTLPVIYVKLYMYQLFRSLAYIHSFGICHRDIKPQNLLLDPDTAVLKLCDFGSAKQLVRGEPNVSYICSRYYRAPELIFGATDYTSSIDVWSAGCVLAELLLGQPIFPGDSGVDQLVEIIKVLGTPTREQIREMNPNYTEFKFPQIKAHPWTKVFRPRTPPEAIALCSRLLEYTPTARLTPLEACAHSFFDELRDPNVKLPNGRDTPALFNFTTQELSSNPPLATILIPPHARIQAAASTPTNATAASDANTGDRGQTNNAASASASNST
Chain of GSK3 (P49841 whole entry): as above

In the case of `Nc1nc(Nc2ccccc2)sc1C(=O)c1c(F)cccc1F` [Compound 14, (4-Amino-2-(phenylamino)thiazol-5-yl)(2,6-difluorophenyl)methanone], the half-maximal inhibitory concentration (IC50) against TbGSK3 [1] came to 20 nM; against HsGSK3β, 5 nM. At TbGSK3 [2], this compound showed a Ki of 50 ± 10 nM. On TbGSK3 [2], the mechanism of inhibition entry is on record as “ATP-competitive”.
For `COc1cccc(OC)c1C(=O)c1sc(Nc2ccccc2)nc1N` [Compound 15, (4-Amino-2-(phenylamino)thiazol-5-yl)(2,6-dimethoxyphenyl)methanone], the IC50 against TbGSK3 [1] came to 400 nM; on HsGSK3β, 2000 nM. Also, the “fold less active than 14 against TbGSK3” value on TbGSK3 [1] (compared with compound 14) was “over 10 fold”.
With `Nc1nc(Nc2ccccc2)sc1C(=O)c1cccc(Br)c1` [Compound 16, (4-Amino-2-(phenylamino)thiazol-5-yl)(3-bromophenyl)methanone], the IC50 at TbGSK3 [1] was found to be 100 nM; on HsGSK3β, 5 nM.
Consider `Cc1cccc(C)c1Nc1nc(N)c(C(=O)c2ccccc2)s1` [Compound 17, (4-Amino-2-((2,6-dimethylphenyl)amino)thiazol-5-yl)(phenyl)methanone], for which the IC50 against TbGSK3 [1] and against HsGSK3β was 200 nM in each case. Further, the “fold less active than 8 against TbGSK3” value at TbGSK3 [1] is “approximately 10 fold”.
On to `Cc1ccc(Nc2nc(N)c(C(=O)c3ccccc3)s2)cc1C` [Compound 18, (4-Amino-2-((3,4-dimethylphenyl)amino)thiazol-5-yl)(phenyl)methanone], for which the IC50 was 60 nM against TbGSK3 [1] and 2 nM on HsGSK3β.
In the case of `Nc1nc(NC2CCCCC2)sc1C(=O)c1ccccc1` [Compound 19, (4-Amino-2-(cyclohexylamino)thiazol-5-yl)(phenyl)methanone], on TbGSK3 [1], the IC50 was 190 nM and 200 nM; the “fold less active than 8 against TbGSK3” value was “sixfold”. Besides, on HsGSK3β, the IC50 amounted to 2 nM. Moreover, on TbGSK3 [2], the Ki came to 250 ± 30 nM and the mechanism of inhibition result was “ATP-competitive”.
On to `Nc1nc(NCC2CCCCC2)sc1C(=O)c1ccccc1` [Compound 20, (4-Amino-2-((cyclohexylmethyl)amino)thiazol-5-yl)(phenyl)methanone], for which the values for the IC50 against TbGSK3 [1] and on HsGSK3β were 700 nM and 20 nM, respectively.
On to `Nc1nc(NCCc2ccccc2)sc1C(=O)c1ccccc1` [Compound 21, (4-Amino-2-(phenethylamino)thiazol-5-yl)(phenyl)methanone], for which the IC50 at TbGSK3 [1] worked out at 500 nM; against HsGSK3β it was 3 nM.
With `CC(C)(C)C(=O)c1sc(NC2CCCCC2)nc1N` [Compound 22, 1-(4-Amino-2-(cyclohexylamino)thiazol-5-yl)-2,2-dimethylpropan-1-one], at TbGSK3 [1], the IC50 came out at 12000 nM and the “fold less active than 8 against TbGSK3” value is reported as around 300 fold. Also, the “selectivity over the human MRC5 cell line” value in experiment [3] is above 150 fold. Moreover, the inhibition at 10 µM on GSK3 was above 70%. The inhibition at 10 µM on CDK2-Cyclin A was above 70%. In addition, the “kinases of the panel inhibited at the >90 % level” value on 76 mammalian kinases is given as “did not inhibit any kinase at the >90 % level”.
